Measured values as given in PMC2831464 (Clinical cancer research : an official journal of the …, 2010).
Values joined by “and” are separate entries in the source; they are usually repeats but may differ in a detail not shown here. Equal values may be shown once.

How the values were obtained:
[1] = Plasma pharmacokinetics of AR-67 lactone and carboxylate; assay type: in vivo, human; settings: for Lactone AUC(0−∞) / Total AUC(0−∞) / Vss, total / Cmax, total / Clearancetotal / T(1/2)total: day 4 cycle 1; for Cmax, total: observed at 45 min of 1-hr infusion
Procedure, shortened: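 Test compound was given as a 1-h IV infusion daily × 5. Heparinized blood was drawn on days 1 and 4 of cycle 1: pre-dose, 5, 45 and 65 min, and 1.5, 2, 4, 6, 8 and 24 h after infusion start. Plasma lactone and carboxylate were quantified by validated HPLC-fluorescence. Parameters were noncompartmental. Cmax was the observed 45-min value. Half-life required ≥3 elimination-phase points.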

[2] = system: refractory solid malignancies; test: Tumor response per RECIST v1.0; assay type: in vivo, human
[3] = Exposure-toxicity relationship, sigmoid E-max model; assay type: in vivo, human
Procedure, shortened: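 Patients received a 1-h IV infusion of test compound daily × 5 every 21 days. Toxicity measure was the cycle 1 nadir of ANC and platelets, expressed as % decrease. Exposure metrics were total test compound AUC (day 1, cycle 1) and administered daily dosage level. Total rather than lactone parameters were used.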

UGT1A8 = settings: cited from earlier work
CYP3A4 = settings: in-vitro data; cited from earlier work
[4] = cycle 1, all patients, sigmoid E-max model
[5] = total AR-67 AUC day 1 of cycle 1, sigmoid E-max model

Which results are given for CC[C@@]1(O)C(=O)OCc2c1cc1n(c2=O)Cc2c-1nc1ccc(O)cc1c2[Si](C)(C)C(C)(C)C [AR-67, 7-t-butyldimethylsilyl-10-hydroxycamptothecin]?
Lactone AUC(0−∞) ([1]; 1.67 mg/m^2 (n=3), mean): 109 ng·h/mL; Total AUC(0−∞) ([1]; 1.67 mg/m^2 (n=3), mean): 115 ng·h/mL; Vss, total ([1]; 1.67 mg/m^2 (n=3), mean): 16.3 L/m^2; Cmax, total ([1]; 1.67 mg/m^2 (n=3), mean): 74.6 ng/mL; Clearancetotal ([1]; 2.34 mg/m^2 (n=3), mean): 15.3 L/hr/m^2; Lactone AUC(0−∞) ([1]; 2.34 mg/m^2 (n=3), mean): 137 ng·h/mL; Total AUC(0−∞) ([1]; 2.34 mg/m^2 (n=3), mean): 154 ng·h/mL; Vss, total ([1]; 2.34 mg/m^2 (n=3), mean): 7.9 L/m^2; Cmax, total ([1]; 2.34 mg/m^2 (n=3), mean): 137.8 ng/mL; Clearancetotal ([1]; 3.23 mg/m^2 (n=3), mean): 13.3 L/hr/m^2; Lactone AUC(0−∞) ([1]; 3.23 mg/m^2 (n=3), mean): 236 ng·h/mL; Total AUC(0−∞) ([1]; 3.23 mg/m^2 (n=3), mean): 255 ng·h/mL; Vss, total ([1]; 3.23 mg/m^2 (n=3), mean): 10.6 L/m^2; Cmax, total ([1]; 3.23 mg/m^2 (n=3), mean): 195 ng/mL; Clearancetotal ([1]; 4.5 mg/m^2 (n=1)): 24.2 L/hr/m^2; Lactone AUC(0−∞) ([1]; 4.5 mg/m^2 (n=1)): 149 ng·h/mL; Total AUC(0−∞) ([1]; 4.5 mg/m^2 (n=1)): 186 ng·h/mL; Vss, total ([1]; 4.5 mg/m^2 (n=1)): 45.3 L/m^2; Cmax, total ([1]; 4.5 mg/m^2 (n=1)): 82.5 ng/mL; Clearancetotal ([1]; 6.3 mg/m^2 (n=1)): 14.7 L/hr/m^2; Lactone AUC(0−∞) ([1]; 6.3 mg/m^2 (n=1)): 327 ng·h/mL; Total AUC(0−∞) ([1]; 6.3 mg/m^2 (n=1)): 429 ng·h/mL; Vss, total ([1]; 6.3 mg/m^2 (n=1)): 35.3 L/m^2; Cmax, total ([1]; 6.3 mg/m^2 (n=1)): 166.4 ng/mL; Clearancetotal ([1]; 7.5 mg/m^2 (n=7), mean): 16.8 L/hr/m^2; Lactone AUC(0−∞) ([1]; 7.5 mg/m^2 (n=7), mean): 411 ng·h/mL; T(1/2)total ([1]; 7.5 mg/m^2 (n=7), mean): 1.8 h; Total AUC(0−∞) ([1]; 7.5 mg/m^2 (n=7), mean): 478 ng·h/mL; Vss, total ([1]; 7.5 mg/m^2 (n=7), mean): 25.6 L/m^2; Cmax, total ([1]; 7.5 mg/m^2 (n=7), mean): 308.6 ng/mL; Clearancetotal ([1]; 8.9 mg/m^2 (n=4), mean): 18.6 L/hr/m^2; Lactone AUC(0−∞) ([1]; 8.9 mg/m^2 (n=4), mean): 397 ng·h/mL; T(1/2)total ([1]; 8.9 mg/m^2 (n=4), mean): 1.4 h; Total AUC(0−∞) ([1]; 8.9 mg/m^2 (n=4), mean): 507 ng·h/mL; Vss, total ([1]; 8.9 mg/m^2 (n=4), mean): 27.5 L/m^2; Cmax, total ([1]; 8.9 mg/m^2 (n=4), mean): 276.7 ng/mL; Clearancetotal ([1]; 12.4 mg/m^2 (n=2), mean): 19.8 L/hr/m^2; Lactone AUC(0−∞) ([1]; 12.4 mg/m^2 (n=2), mean): 551 ng·h/mL; T(1/2)total ([1]; 12.4 mg/m^2 (n=2), mean): 1.7 h; Total AUC(0−∞) ([1]; 12.4 mg/m^2 (n=2), mean): 663 ng·h/mL; Vss, total ([1]; 12.4 mg/m^2 (n=2), mean): 28.9 L/m^2; Cmax, total ([1]; 12.4 mg/m^2 (n=2), mean): 358.5 ng/mL; Clearancetotal ([1]; All dosage levels (N=25), mean): 17.4 ±5.2 L/hr/m^2 and 17.4 L/hr/m^2; T(1/2)total ([1]; All dosage levels, mean): 1.6 h; lactone form as share of the total AR-67 AUC (lactone + carboxylate) ([1]; human plasma, mean (±SD)): 87.5% and ~ 87.5%; increase of mean clearance of total AR-67 from day 1 to day 4 ([1]; p=0.0031, Wilcoxon signed rank): 20%; elimination half-life ([1]; patients, iv): ~ 1.4 hr; elimination profile ([1]; plasma, MTD cohort): bi-exponential profile; share of the total concentration in the lactone form ([1]; plasma, at each time point, all patients): Greater than 80%; subjects with stable disease ([2]; 22 subjects evaluable): Four; duration of prolonged partial response ([2]; one patient): > 16 months; response per RECIST v1.0 ([2]; one subject, squamous cell carcinoma of the lung (NSCLC), dosage level 5.5, ten cycles): prolonged partial response; time after end of cycle 10 with partial response maintained ([2]; recurrent NSCLC patient, 10 cycles, as of this writing): ≥ 7 months; dosage level ED50 (95% CI) for % decrease in ANC [3, 4]: 6.1 (4.3 – 8.7) mg/m^2; dosage level ED50 (95% CI) for % decrease in platelets [3, 4]: 4.9 (3.2 – 7.6) mg/m^2; AUC ED50 (95% CI) for % decrease in ANC [3, 5]: 323.6 (231.9 – 451.6) hr*ng/mL; AUC ED50 (95% CI) for % decrease in platelets [3, 5]: 364.2 (249.4 – 531.9) hr*ng/mL; metabolism by UGT1A8 (UGT1A8): extensively metabolized; substrate for CYP3A4 (CYP3A4): is a substrate
